Results of several laboratories.
Compare with care: the assays were run in different laboratories.
Target: Homeodomain-interacting protein kinase 3 (HIPK3, Homo sapiens, UniProt Q9H422)
Read-out: enzyme activity
Action: inhibitor

Compound	assay	setting	remaining activity
CCCOc1ccc(OC)c(F)c1C(=O)c1ccc(C(=O)N[C@@H]2CNC[C@H]2NC(=O)c2ccc3[nH]ncc3c2)cc1	–	10 µM	97%
COc1cc(Cl)c(C(=O)N[C@@H](CN[C@H]2CC[C@@H](N)CC2)Cc2ccc(C#N)cc2)cc1-c1ccc(CN[C@H](C)c2ccc(C)cc2)o1	–	1 µM	96%
CCN(CC)c1ccc(C2=NNC(=O)CC2C)cc1[N+](=O)[O-] (stereo not shown)	–	10 µM	40%
Cc1cnc(NC2CCOCC2)nc1-n1cnc(C(=O)NC(CN)c2cc(F)cc(Cl)c2)c1 (stereo not shown)	radiometric	1 µM	94%
FC(F)c1nc2ccccc2n1-c1nc(N2CCOCC2)nc(N2CCOCC2)n1	–	10 µM	98%
CC(C)(C)c1nc2c(s1)c1nc(N)ncc1c1ccc(NS(=O)(=O)c3c(F)cccc3F)c(F)c12	radiometric	1 µM	96%
CC(C)(O)[C@H]1CC[C@H](Nc2ccc3ncc(-c4cccc(C(F)(F)F)c4)n3n2)CC1	–	1 µM	78.4%
O=C(O)c1ccc2c(c1)nc(NCCc1ccccc1)c1ccncc12	radiometric	1 µM	8%
Oc1cccc(-c2nc(N3CCOCC3)c3oc4ncccc4c3n2)c1	–	10 µM	82%
O=C(O)c1ccc2c(c1)nc(Nc1ccc3ccccc3c1)c1ccncc12	radiometric	1 µM	7%
CC(C)(C)c1nc(-c2cccc(NS(=O)(=O)c3c(F)cccc3F)c2F)c(-c2ccnc(N)n2)s1	radiometric	1 µM	99%
O=C(O)c1ccc2c(c1)nc(NCc1ccccc1)c1ncncc12	radiometric	1 µM	52%
O=C(Nc1cnn(-c2csc(C(=O)NC3COC3)c2)c1)Nc1ccccc1Cl	–	5 µM	97.6%
O=C(O)c1ccc2c(c1)nc(NCCc1cccc(Cl)c1)c1ncncc12	radiometric	1 µM	38%
COc1cc(Nc2cnc(C#N)c(O[C@H](C)CN(C)C)n2)ncc1-c1cnn(C)c1	radiometric	1 µM	96%
O=C(O)c1ccc2c(c1)nc(Nc1ccc(F)c(Cl)c1)c1ncncc12	radiometric	1 µM	12%
Cc1sc(C(=O)NC2COC2)cc1-n1cc(NC(=O)Nc2c(F)cccc2Cl)cn1	–	10 µM	88.5%
O=C(O)c1ccc2c(c1)nc(Nc1ccc(F)c(Cl)c1)c1ccncc12	radiometric	1 µM	5%
Cc1ccc(C(=O)Nc2ccc(CN3CCN(C)CC3)c(C(F)(F)F)c2)cc1C#Cc1cnc2cccnn12	–	23.5 nM	93%
